According to ChEMBL document CHEMBL3872205, “Design, synthesis and evaluation of novel potent angiotensin II receptor 1 antagonists” (Eur J Med Chem, 2016):

Key:
[1] = Half life in Wistar rat Heart at 15 mg/kg, po by HPLC analysis; type: ADME, organism-based
Method in brief: (§1)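 Tissue distribution in male Wistar rats given oral 10, 15 or 30 mg/kg; heart, liver, spleen, lung, kidney and brain collected predose and 0.5–72 h post-dose (n = 6 per time). Tissue rinsed in saline, homogenised 0.25 g/1 mL saline, methanol extraction, dried under nitrogen, reconstituted in methanol. Analysis by reverse-phase C18 HPLC, acetonitrile/water 60:40, 1.0 mL/min, ambient temperature.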

[2] = Tmax in Wistar rat spleen at 10 mg/kg, po by HPLC analysis; type: ADME, organism-based
[3] = Tmax in Wistar rat kidney at 15 mg/kg, po by HPLC analysis; type: ADME, organism-based
Method in brief: (§2)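 Male Wistar rats (180 ± 20 g) received a single oral dose of 10, 15 or 30 mg/kg. Tissues were collected at 0, 0.5, 1, 2, 4, 6, 8, 12, 24, 48 and 72 h (n = 6 per point). Samples of 0.25 g were rinsed, then homogenized in saline (0.25 g/1 mL) and centrifuged at 10,000 × g. Supernatant was methanol-extracted, dried under nitrogen at 50 °C and reconstituted in methanol. Analysis was by C18 HPLC (acetonitrile 60% / water 40%, 1.0 mL/min).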

[4] = MRT (0 to 72 hrs) in Wistar rat spleen at 15 mg/kg, po by HPLC analysis; type: ADME, organism-based; method in brief: as §2
[5] = AUC (0 to infinity) in Wistar rat plasma at 15 mg/kg, po by HPLC analysis; type: ADME, organism-based; design: dose 15 mg/kg, route oral, time infinity
Method in brief: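 Male Wistar rats (180 ± 20 g, n = 6 per group) got one oral dose. Heparinized blood was taken by retro-orbital puncture before dosing and at 0.5–72 h. Plasma was spun at 4000 × g, 4 °C, 10 min, spiked with internal standard and protein-precipitated with acetonitrile. Analysis was reverse-phase C18 HPLC (0.02 mol/L KH2PO4 55%/acetonitrile 45%, 1.0 mL/min). Calibration used 0.1–10 µg/mL, peak-height ratio, weighting concentration^-2.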

[6] = AUC (0 to infinity) in Wistar rat kidney at 10 mg/kg, po by HPLC analysis; type: ADME, organism-based; design: dose 10 mg/kg, time infinity, route oral
Method in brief: (§3)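 Wistar rats (180 ± 20 g) were dosed orally at 10, 15 or 30 mg/kg. Heart, liver, spleen, lung, kidney and brain were collected at 0–72 h (n = 6 per point). Tissue was rinsed, blotted and homogenized in saline (0.25 g/1 mL), then spun at 10,000 × g. Supernatant was methanol-extracted, dried under nitrogen at 50 °C, reconstituted in methanol and run on C18 HPLC (acetonitrile 60%/water 40%, 1.0 mL/min).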

[7] = Cmax in Wistar rat kidney at 30 mg/kg, po by HPLC analysis; type: ADME, organism-based; design: dose 30 mg/kg, route oral; method in brief: as §1
[8] = MRT (0 to 72 hrs) in Wistar rat plasma at 15 mg/kg, po by HPLC analysis; type: ADME, organism-based
Method in brief: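 Male Wistar rats (180 ± 20 g), 6 per dose group, each given a single oral dose. Blood was drawn by retro-orbital puncture into heparin at predose and at 0.5, 1, 2, 4, 6, 8, 12, 24, 48 and 72 h, then spun at 4000 × g and 4 °C. Plasma with internal standard was acetonitrile-precipitated, filtered and run on reverse-phase C18 HPLC (0.02 mol/L KH2PO4 55% / acetonitrile 45%, 1.0 mL/min). Calibration standards were 0.1–10 µg/mL, fitted by peak-height ratio with 1/conc² weighting.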

[9] = tested on: Rattus norvegicus; assay: Toxicity in rat model assessed as effect on heart rate at 10 to 15 mg/kg, po up to 24 hrs; type: organism-based; conditions: in vivo
[10] = Cmax in Wistar rat lung at 30 mg/kg, po by HPLC analysis; type: ADME, organism-based; design: dose 30 mg/kg, route oral; method in brief: as §1
[11] = AUC (0 to 72 hrs) in Wistar rat liver at 10 mg/kg, po by HPLC analysis; type: ADME, organism-based; design: time < 72 hr, dose 10 mg/kg, route oral; method in brief: as §3
[12] = AUC (0 to 72 hrs) in Wistar rat spleen at 15 mg/kg, po by HPLC analysis; type: ADME, organism-based; design: dose 15 mg/kg, time < 72 hr, route oral; method in brief: as §3
[13] = Tmax in Wistar rat brain at 10 mg/kg, po by HPLC analysis; type: ADME, organism-based; method in brief: as §2
[14] = MRT (0 to infinity) in Wistar rat lung at 10 mg/kg, po by HPLC analysis; type: ADME, organism-based; method in brief: as §2
[15] = tested on: Mus musculus; assay: Toxicity in ICR mouse assessed as untoward reaction at 1200 mg/kg, po after 2 weeks; type: organism-based; conditions: in vivo, 336 h
[16] = MRT (0 to 72 hrs) in Wistar rat Heart at 15 mg/kg, po by HPLC analysis; type: ADME, organism-based; method in brief: as §1
[17] = Tmax in Wistar rat brain at 30 mg/kg, po by HPLC analysis; type: ADME, organism-based; method in brief: as §2
[18] = Tmax in Wistar rat spleen at 15 mg/kg, po by HPLC analysis; type: ADME, organism-based
[19] = MRT (0 to 72 hrs) in Wistar rat liver at 15 mg/kg, po by HPLC analysis; type: ADME, organism-based; method in brief: as §2
[20] = MRT (0 to infinity) in Wistar rat Heart at 30 mg/kg, po by HPLC analysis; type: ADME, organism-based; method in brief: as §2
[21] = MRT (0 to infinity) in Wistar rat liver at 30 mg/kg, po by HPLC analysis; type: ADME, organism-based; method in brief: as §2
[22] = Half life in Wistar rat plasma at 15 mg/kg, po by HPLC analysis; type: ADME, organism-based

Q: What does the source list for `CCCCC1=NC2(CCCC2)C(=O)N1Cc1ccc2c(ccn2-c2ccccc2-c2nnn[nH]2)c1`?
A: half-life [1]: 15.8 h; Tmax [2]: 2 h; Tmax [3]: 2.33 h; MRT last [4]: 9.71 h; AUC(0-inf) [5]: 26100 ng·h/mL; AUC(0-inf) [6]: 10800 ng·h/mL; Cmax [7]: 396 ng/mL; MRT last [8]: 10.2 h; Activity [9]: Non-Toxic; Cmax [10]: 396 ng/mL; AUC(0-t) at 72 h [11]: 3070 ng·h/mL; AUC(0-t) at 72 h [12]: 11900 ng·h/mL; Tmax [13]: 6.67 h; MRT inf [14]: 10.6 h; Activity [15]: Non-Toxic; MRT last [16]: 16.9 h; Tmax [17]: 5.83 h; Tmax [18]: 1.5 h; MRT last [19]: 4.77 h; MRT inf [20]: 28.1 h; MRT inf [21]: 5.49 h; half-life [22]: 9.03 h
